Calls of active or inactive are those of the source. The rule behind the calls is not given here.
Columns and labels:
PC-3 [1] = experiment: Antitumor activity against human PC3 cells xenografted in athymic NCr-nu/nu mouse assessed as tumor growth inhibition at 10 mg/kg, qd administered via oral gavage measured every 2 to 3 days; format: functional, organism-based
Summary of the method: (§1)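 Nude mice with palpable subcutaneous PC-3 tumors (n = 9–11 per group) were dosed once daily by oral gavage. Study 1 used 3 or 10 mg/kg in 95:5 olive oil/EtOH vehicle; study 2 used 10 or 30 mg/kg in 95:5 PEG400/Tween80 vehicle. Tumor volume and body weight were measured periodically. Tumor growth was analysed by a repeated-measures linear mixed model with autoregressive covariance; weight change by one-way ANOVA with Sidak's test.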

[2] = Drug uptake in pre-cannulated Sprague-Dawley rat RBC at 10 mg/kg administered via oral gavage after 24 hrs by LC-MS/MS analysis; format: ADME, organism-based, Erythrocyte; conditions: red blood cells, read-out: Drug uptake
Summary of the method: (§2)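 After one 10 mg/kg oral gavage to SD rats (n = 4 per group), red blood cells, brain, lung, liver, kidney and prostate were harvested at 24 h. Drug levels were quantified by LC-MS/MS.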

[3] = Drug uptake in pre-cannulated Sprague-Dawley rat brain at 10 mg/kg administered via oral gavage after 24 hrs by LC-MS/MS analysis; format: ADME, organism-based; conditions: read-out: Drug uptake; summary of the method: as §2
[4] = Cytotoxicity against human PC3 cells assessed as reduction in cell viability after 24 hrs by WST-1 assay; format: functional, cell-based; conditions: PC-3, 24 h
Summary of the method: (§3)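 Cells were exposed to compound for 24 h (n = 3–4), and viability was read as mitochondrial activity by WST-1. IC50 and IC90 were derived from concentration–response curves and reported as mean ± SEM.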

[5] = Terminal half-life in pre-cannulated Sprague-Dawley rat at 10 mg/kg administered via oral gavage after 0.5 to 24 hrs by LC-MS/MS analysis; format: ADME, organism-based; conditions: in vivo, read-out: beta t1/2 (converted)
Summary of the method: (§4)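 A single 10 mg/kg oral gavage was given to SD rats (n = 4 per group). Vehicle was 90:10 olive oil/EtOH or 95:5 PEG400/Tween80, depending on the analog. Plasma was collected periodically and drug was measured by LC-MS/MS; data are mean ± SEM.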

[6] = Drug uptake in tumor of human PC3 cells xenografted in athymic NCr-nu/nu mouse at 10 mg/kg, qd administered via oral gavage measured 24 hrs post last dose by LC-MS/MS analysis; format: ADME, organism-based, Neoplasm, PC-3; conditions: read-out: Drug uptake
Summary of the method: (§5)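 Tumors were harvested at the end of daily oral-gavage xenograft studies in nude mice bearing PC-3 tumors (3, 10 or 30 mg/kg). Drug accumulation in tumor was measured by LC-MS/MS and reported as mean ± SEM.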

[7] = Cmax in pre-cannulated Sprague-Dawley rat at 2 mg/kg, iv after […] to 8 hrs by LC-MS/MS analysis; format: ADME, organism-based; set-up: dose 2 mg/kg, route intravenous; conditions: in vivo
Summary of the method: (§6)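 SD rats (n = 3–4 per group) received a single 2 mg/kg i.v. injection in PEG400/EtOH/Tween80/H2O (40:10:3:47). Plasma was sampled periodically and drug was quantified by LC-MS/MS. t1/2, Cl, Cmax and AUC were reported as mean ± SEM.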

[8] = Tmax in pre-cannulated Sprague-Dawley rat at 10 mg/kg administered via oral gavage after 0.5 to 24 hrs by LC-MS/MS analysis; format: ADME, organism-based; conditions: in vivo; summary of the method: as §4
[9] = Oral bioavailability in pre-cannulated Sprague-Dawley rat at 10 mg/kg administered via gavage after 0.5 to 24 hrs by LC-MS/MS analysis; format: ADME, organism-based; conditions: in vivo
LNCaP = experiment: Cytotoxicity against human LNCAP cells assessed as reduction in cell viability after 24 hrs by WST-1 assay; format: functional, cell-based; summary of the method: as §3
[10] = Drug uptake in tumor of human PC3 cells xenografted in athymic NCr-nu/nu mouse at 3 mg/kg, qd administered via oral gavage measured 24 hrs post last dose by LC-MS/MS analysis; format: ADME, organism-based, Neoplasm, PC-3; conditions: read-out: Drug uptake; summary of the method: as §5
[11] = Clearance in pre-cannulated Sprague-Dawley rat at 2 mg/kg, iv after […] to 8 hrs by LC-MS/MS analysis; format: ADME, organism-based; conditions: in vivo; summary of the method: as §6
Plasma [12] = experiment: Drug uptake in pre-cannulated Sprague-Dawley rat plasma at 10 mg/kg administered via oral gavage after 1 hr by LC-MS/MS analysis; format: ADME, organism-based; conditions: in vivo; summary of the method: as §4
[13] = AUC(0 to t) in pre-cannulated Sprague-Dawley rat at 2 mg/kg, iv after […] to 8 hrs by LC-MS/MS analysis; format: ADME, organism-based; set-up: time upper 8 hr, dose 2 mg/kg, route intravenous; conditions: in vivo; summary of the method: as §6
[14] = Octanol-buffer partition co-efficient, log D of the compound at 100 uM at pH 7.4 by shake-flask method; format: physicochemical
PC-3 [15] = experiment: Antitumor activity against human PC3 cells xenografted in athymic NCr-nu/nu mouse assessed as tumor growth inhibition at 3 mg/kg, qd administered via oral gavage measured every 2 to 3 days; format: functional, organism-based; summary of the method: as §1
[16] = Drug uptake in pre-cannulated Sprague-Dawley rat kidney at 10 mg/kg administered via oral gavage after 24 hrs by LC-MS/MS analysis; format: ADME, organism-based; conditions: read-out: Drug uptake; summary of the method: as §2
[17] = Drug uptake in pre-cannulated Sprague-Dawley rat liver at 10 mg/kg administered via oral gavage after 24 hrs by LC-MS/MS analysis; format: ADME, organism-based; conditions: read-out: Drug uptake; summary of the method: as §2
[18] = Drug uptake in pre-cannulated Sprague-Dawley rat prostate gland at 10 mg/kg administered via oral gavage after 24 hrs by LC-MS/MS analysis; format: ADME, organism-based; conditions: read-out: Drug uptake; summary of the method: as §2
Mus musculus [19] = experiment: Toxicity in athymic NCr-nu/nu mouse xenografted with human PC3 cells assessed as change in body weight at 10 mg/kg administered via oral gavage measured every 2 to 3 days; format: organism-based, PC-3; conditions: in vivo; summary of the method: as §1
[20] = AUC(0 to t) in pre-cannulated Sprague-Dawley rat at 10 mg/kg administered via oral gavage after 0.5 to 24 hrs by LC-MS/MS analysis; format: ADME, organism-based; set-up: time upper 24 hr, time lower 0.5 hr, dose 10 mg/kg, route oral; conditions: in vivo; summary of the method: as §4
[21] = Tmax in pre-cannulated Sprague-Dawley rat at 2 mg/kg, iv after […] to 8 hrs by LC-MS/MS analysis; format: ADME, organism-based; conditions: in vivo; summary of the method: as §6
[22] = Cmax in pre-cannulated Sprague-Dawley rat at 10 mg/kg administered via oral gavage after 0.5 to 24 hrs by LC-MS/MS analysis; format: ADME, organism-based; set-up: dose 10 mg/kg, route oral; conditions: in vivo; summary of the method: as §4
Mus musculus [23] = experiment: Toxicity in athymic NCr-nu/nu mouse xenografted with human PC3 cells assessed as change in body weight at 3 mg/kg administered via oral gavage measured every 2 to 3 days; format: organism-based, PC-3; conditions: in vivo; summary of the method: as §1
[24] = Drug uptake in pre-cannulated Sprague-Dawley rat lung at 10 mg/kg administered via oral gavage after 24 hrs by LC-MS/MS analysis; format: ADME, organism-based; conditions: read-out: Drug uptake; summary of the method: as §2
[25] = Terminal half-life in pre-cannulated Sprague-Dawley rat at 2 mg/kg, iv after […] to 8 hrs by LC-MS/MS analysis; format: ADME, organism-based; conditions: in vivo, read-out: beta t1/2 (converted); summary of the method: as §6
[26] = Lipophilicity, log P of the compound; format: physicochemical; conditions: octanol/water
Plasma [27] = experiment: Drug uptake in pre-cannulated Sprague-Dawley rat plasma at 10 mg/kg administered via oral gavage after 2 hrs by LC-MS/MS analysis; format: ADME, organism-based; conditions: in vivo; summary of the method: as §4
[28] = Drug uptake in tumor of human PC3 cells xenografted in athymic NCr-nu/nu mouse at 30 mg/kg, qd administered via oral gavage measured 24 hrs post last dose by LC-MS/MS analysis; format: ADME, organism-based, Neoplasm, PC-3; conditions: read-out: Drug uptake; summary of the method: as §5
Mus musculus [29] = experiment: Toxicity in athymic NCr-nu/nu mouse xenografted with human PC3 cells assessed as change in body weight at 30 mg/kg administered via oral gavage measured every 2 to 3 days; format: organism-based, PC-3; conditions: in vivo; summary of the method: as §1

| SMILES | concentration at 24 h [2] [µM] | concentration at 24 h [3] [µM] | half-life [5] [h] | concentration at 24 h [6] [µM] | Cmax [7] [µM] | Tmax [8] [h] | bioavailability [9] [%] | clearance [11] [mL/min/kg] | AUC(0-t) [13] [µM·h] | logD at 100 µM [14] | concentration at 24 h [16] [µM] | concentration at 24 h [17] [µM] | concentration at 24 h [18] [µM] | AUC(0-t) [20] [µM·h] | TGI (PC-3 [1]) | IC50 [4] [µM] | IC90 [4] [µM] | IC50 (LNCaP) [µM] | IC90 (LNCaP) [µM] | Activity (Mus musculus [19]) | other results |
| --- | --- | --- | --- | --- | --- | --- | --- | --- | --- | --- | --- | --- | --- | --- | --- | --- | --- | --- | --- | --- | --- |
| CCCCCC(O)C(F)(F)F (stereo not given) | – | – | – | – | – | – | – | – | – | – | – | – | – | – | – | – | – | – | – | – | logP [26]: 1.14 |
| OC(F)(F)CF | – | – | – | – | – | – | – | – | – | – | – | – | – | – | – | – | – | – | – | – | logP [26]: 0.36 |

Now from value to compound, other results behind:

| concentration at 24 h [2] [µM] | concentration at 24 h [3] [µM] | half-life [5] [h] | concentration at 24 h [6] [µM] | Cmax [7] [µM] | Tmax [8] [h] | bioavailability [9] [%] | clearance [11] [mL/min/kg] | AUC(0-t) [13] [µM·h] | logD at 100 µM [14] | concentration at 24 h [16] [µM] | concentration at 24 h [17] [µM] | concentration at 24 h [18] [µM] | AUC(0-t) [20] [µM·h] | SMILES | TGI (PC-3 [1]) | IC50 [4] [µM] | IC90 [4] [µM] | IC50 (LNCaP) [µM] | IC90 (LNCaP) [µM] | Activity (Mus musculus [19]) | other results |
| --- | --- | --- | --- | --- | --- | --- | --- | --- | --- | --- | --- | --- | --- | --- | --- | --- | --- | --- | --- | --- | --- |
| 0.041 | 3.25 | 8.3 | 1.6 | 2.45 | 8 | 11 | 76.2 | 1.45 | 3.5 | 1.35 | 1.06 | 0.766 | 0.832 | CCCCCCCCCCCCC[C@H](O)C[C@H](O)[C@H](C)N [ENIGMOL] | Active | 12.1 | 14 | 11.7 | 19.6 | Non-toxic | concentration at 24 h [10]: 1.05 µM; Drug uptake (Plasma [12]): Not Active; TGI (PC-3 [15]): inactive; Tmax [21]: 4.8 min; Cmax [22]: 0.0846 µM; Activity (Mus musculus [23]): Non-toxic; concentration at 24 h [24]: 5.34 µM; half-life [25]: 4 h |
| 0.153 | 6.01 | 5.5 | 25.3 | 1.68 | 12 | 68 | 136 | 0.688 | 3.24 | 4.74 | 1.94 | 3.46 | 2.34 | C[C@H](N)[C@@H](O)C[C@@H](O)CCCCCCCCCCCCC(F)(F)F | inactive | 21.4 | 24.4 | 11.3 | 19.2 | 11.6% | concentration at 24 h [10]: 3.23 µM; Drug uptake (Plasma [12]): Not Active; TGI (PC-3 [15]): inactive; Tmax [21]: 4.8 min; Cmax [22]: 0.193 µM; Activity (Mus musculus [23]): Non-toxic; concentration at 24 h [24]: 18.7 µM; half-life [25]: 1.3 h |
| 0.936 | 16.1 | 9.9 | 23.6 | 4.4 | 8 | 10 | 34 | 2.91 | 1.73 | 14.8 | 9.29 | 6.94 | 1.47 | CCCCCCCCCCCCC(F)(F)[C@H](O)C[C@H](O)[C@H](C)N | Active | 11.7 | 15.3 | 13.4 | 16.7 | Non-toxic | Drug uptake (Plasma [27]): Not Active; concentration at 24 h [28]: 62 µM; Activity (Mus musculus [29]): Non-toxic; Tmax [21]: 4.8 min; Cmax [22]: 0.119 µM; concentration at 24 h [24]: 44.5 µM; half-life [25]: 5.7 h |
